Experimental data of several laboratories.
Target: Serine/threonine-protein kinase D2 (PRKD2, Homo sapiens, UniProt Q9BZL6)
Residues used in one study (Q9BZL6 1-878): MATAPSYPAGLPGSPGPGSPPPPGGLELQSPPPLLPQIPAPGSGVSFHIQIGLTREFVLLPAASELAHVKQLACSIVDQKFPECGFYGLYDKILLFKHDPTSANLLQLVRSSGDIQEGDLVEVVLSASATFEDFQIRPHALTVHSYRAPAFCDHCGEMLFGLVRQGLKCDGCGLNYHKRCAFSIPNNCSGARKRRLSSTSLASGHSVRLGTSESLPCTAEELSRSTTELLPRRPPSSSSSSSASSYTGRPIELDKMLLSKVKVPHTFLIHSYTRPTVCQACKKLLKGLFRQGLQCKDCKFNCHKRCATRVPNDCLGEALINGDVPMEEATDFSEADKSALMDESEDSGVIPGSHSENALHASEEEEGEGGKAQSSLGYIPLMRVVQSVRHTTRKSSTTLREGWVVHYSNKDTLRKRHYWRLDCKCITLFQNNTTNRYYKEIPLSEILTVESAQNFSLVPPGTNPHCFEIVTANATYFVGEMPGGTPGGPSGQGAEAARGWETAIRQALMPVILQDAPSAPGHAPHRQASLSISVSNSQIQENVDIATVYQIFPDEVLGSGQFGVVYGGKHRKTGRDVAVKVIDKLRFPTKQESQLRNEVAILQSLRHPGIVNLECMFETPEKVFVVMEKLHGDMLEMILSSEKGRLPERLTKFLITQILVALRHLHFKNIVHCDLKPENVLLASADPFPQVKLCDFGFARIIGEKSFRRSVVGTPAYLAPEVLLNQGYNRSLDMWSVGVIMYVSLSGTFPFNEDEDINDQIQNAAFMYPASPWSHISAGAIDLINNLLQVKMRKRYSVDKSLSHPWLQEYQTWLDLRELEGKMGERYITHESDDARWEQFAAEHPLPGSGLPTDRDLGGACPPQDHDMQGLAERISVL

Compound | observed | action | method | concentration | measurement | result
C#Cc1cc(-c2cc(Nc3nc(N[C@@H](C)c4ccc(F)cn4)ncc3Cl)n[nH]2)ccc1C=O | enzyme activity | inhibitor |  | 0.2 µM | inhibition | 5.36%
C[C@H]1CC[C@H](n2c3cnccc3c3cnc(Nc4ccc5c(n4)CCN(C(=O)CO)C5)nc32)CC1 | cell-free assay |  |  | 1 µM | remaining signal | 100%
COc1ccc2oc(-c3ccc4nc(N)oc4c3)c/c(=N\c3ccccc3NC(=O)CCN)c2c1 | binding |  |  | 1 µM | remaining binding | 94%
Cc1ccc(NC(=O)c2ccnc(C(F)(F)F)c2)cc1-c1cc(OCCO)nc(N2CCOCC2)c1 | binding |  |  | 1 µM | remaining binding | 88%
C=CC(=O)N1CCC([C@@H]2CCNc3c(C(N)=O)c(-c4ccc(Oc5ccccc5)cc4)nn32)CC1 | enzyme activity | inhibitor |  | 1 µM | inhibition | 3%
Cc1cc(O)c(-c2ccc([C@@H](C)CN(C)C)cc2)c2c1[nH]c(=O)c1sccc12 | enzyme activity | inhibitor |  | 0.1 µM | inhibition | -4.52%
CCCCC(=O)Nc1ccc(-c2ccc3ncn(CCC)c(=O)c3c2)cn1 | binding |  | competition with immobilised ligand | 0.5 µM | remaining binding | 88%
C1=C/COCc2cc(ccc2OCCN2CCCC2)Nc2nccc(n2)-c2cccc(c2)COC/1 | binding |  |  | 0.1 µM | remaining binding | 100%
CO[C@@H]1[C@H](N(C)C(=O)c2ccccc2)C[C@H]2O[C@]1(C)n1c3ccccc3c3c4c(c5c6ccccc6n2c5c31)C(=O)NC4 | enzyme activity | inhibitor |  | 1 µM | inhibition | 18%
